Test results as given in ChEMBL document CHEMBL2346641, “Discovery of disubstituted piperidines and homopiperidines as potent dual NK1 receptor antagonists-serotonin reuptake transporter inhibitors for the treatment of depression” (Bioorg Med Chem, 2013).
Active and inactive are the calls of the source.

What was measured:
[1] = Binding affinity to gerbil NK1 receptor; design: species or system Gerbillinae
[2] = Ratio of drug level in brain to serum in gerbil at 1 mg/kg, ip after 36 mins; type: ADME, organism-based; design: dose 1 mg/kg, route intraperitoneal; conditions: gerbillinae
How it was run: (§1)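 Gerbils given single IP dose in 100% PEG-400 (0.1–30 mg/kg); brain and serum sampled 36 min post-dose, matching the interval from dosing to end of forced swim test. Drug concentrations (nM) measured in each matrix and brain-to-serum ratio calculated; mean of n = 3 with SD.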

[3] = Ratio of drug level in brain to serum in gerbil at 0.3 mg/kg, ip after 36 mins; type: ADME, organism-based; design: dose 0.3 mg/kg, route intraperitoneal; conditions: gerbillinae; how it was run: as §1
[4] = Drug uptake in gerbil brain at 30 mg/kg, ip after 36 mins; type: ADME, organism-based; design: dose 30 mg/kg, route intraperitoneal; conditions: gerbillinae, read-out: Drug uptake
How it was run: (§2)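 Gerbils given IP doses as a solution in 100% PEG-400. Brain and serum sampled 36 min post-injection, covering the time from dosing to the end of the behavioral test. Values are means (n = 3) with SD.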

[5] = Drug uptake in gerbil brain at 3 mg/kg, ip after 36 mins; type: ADME, organism-based; design: dose 3 mg/kg, route intraperitoneal; conditions: gerbillinae, read-out: Drug uptake; how it was run: as §2
[6] = Drug uptake in gerbil brain at 1 mg/kg, ip after 36 mins; type: ADME, organism-based; design: dose 1 mg/kg, route intraperitoneal; conditions: gerbillinae, read-out: Drug uptake; how it was run: as §2
[7] = Drug uptake in gerbil serum at 30 mg/kg, ip after 36 mins; type: ADME, organism-based; design: dose 30 mg/kg, route intraperitoneal; conditions: gerbillinae, read-out: Drug uptake; how it was run: as §2
Gerbillinae = test: Antidepressant activity in gerbil assessed as decrease in immobility time at 10 to 30 mg/kg, ip administered for 30 mins prior to testing measured for 6 mins by forced swimming test; type: functional, organism-based
Neuromedin-K receptor = target: T1, Neuromedin-K receptor (Homo sapiens, UniProt P29371); test: Inhibition of NK3 receptor (unknown origin)
T1 sequence (P29371 whole entry): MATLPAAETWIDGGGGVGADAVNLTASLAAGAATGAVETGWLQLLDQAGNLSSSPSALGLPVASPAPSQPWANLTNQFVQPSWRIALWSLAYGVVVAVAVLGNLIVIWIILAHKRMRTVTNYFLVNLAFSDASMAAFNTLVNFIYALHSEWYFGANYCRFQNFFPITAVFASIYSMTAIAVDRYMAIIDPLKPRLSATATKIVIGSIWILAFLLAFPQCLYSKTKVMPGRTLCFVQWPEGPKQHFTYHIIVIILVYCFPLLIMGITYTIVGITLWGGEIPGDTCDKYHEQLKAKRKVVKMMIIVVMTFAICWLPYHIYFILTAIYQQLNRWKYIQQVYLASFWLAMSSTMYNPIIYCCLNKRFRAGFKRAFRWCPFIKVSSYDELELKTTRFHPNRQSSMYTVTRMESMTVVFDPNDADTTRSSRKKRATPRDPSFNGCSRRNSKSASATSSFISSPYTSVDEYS

[8] = target: 5-hydroxytryptamine receptor 1B (Homo sapiens, UniProt P28222); test: Inhibition of 5HT1B receptor (unknown origin)
Homo sapiens = species on record: Homo sapiens; test: Inhibition of Ca2+ channel (unknown origin) at 10 uM
How it was run: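 Screened at 10 µM in a commercial panel of over 70 receptors. Significance threshold set at ≥50% inhibition.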

Chain of 5-hydroxytryptamine receptor 1B (P28222 whole entry): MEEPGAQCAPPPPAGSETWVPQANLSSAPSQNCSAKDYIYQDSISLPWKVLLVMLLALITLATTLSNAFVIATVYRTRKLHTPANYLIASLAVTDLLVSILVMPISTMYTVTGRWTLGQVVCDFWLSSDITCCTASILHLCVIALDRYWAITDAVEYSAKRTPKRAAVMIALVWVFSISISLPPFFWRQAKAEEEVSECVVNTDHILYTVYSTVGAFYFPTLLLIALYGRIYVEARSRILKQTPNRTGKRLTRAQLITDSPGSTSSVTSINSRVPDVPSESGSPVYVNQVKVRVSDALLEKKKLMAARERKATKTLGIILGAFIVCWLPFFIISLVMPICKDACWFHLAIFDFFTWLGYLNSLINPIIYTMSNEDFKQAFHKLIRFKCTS

Work on `FC(F)(F)c1cc(COCC2(c3ccccc3)CCNCC2)cc(C(F)(F)F)c1` yielded an IC50 [1] of 2 nM, a Kp at 0.6 h [2] of 3.2 and a Kp at 0.6 h [3] of 3.2. For the same compound, the concentration at 0.6 h [4] was 7300 nM, the concentration at 0.6 h [5] was 880 nM and the concentration at 0.6 h [6] was 150 nM. For the same compound, the concentration at 0.6 h [7] was 2300 nM, the Activity (Gerbillinae) was “inactive” and the IC50 (Neuromedin-K receptor) was > 1000 nM. For the same compound, the IC50 [8] was > 1000 nM and the inhibition (Homo sapiens) was “Active”.
